Measurements taken from ChEMBL document CHEMBL3352593, “Tumor xenograft uptake of a pyrrole-imidazole (Py-Im) polyamide varies as a function of cell line grafted” (J Med Chem, 2014).

What was measured:
Tumour [1] = test: Drug level in tumor of matrigel-negative human A549 cells xenografted NSG mouse at 20 nmol, ip measured 5 weeks past engraftment by liquid scintillation counting method; format: ADME, organism-based, Neoplasm; settings: in vivo, 840 h
Procedure, shortened: (§1)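 Male NSG mice obtained at 8 weeks of age. Tumours engrafted subcutaneously with 2.5 M cells (viability ≥95% by trypan blue) in medium or 1:1 Matrigel; naive animals had no graft. Mice received 20 nmol C-14 polyamide per animal intraperitoneally. Tissues harvested 24 h later, solubilized, decolorized, and counted by liquid scintillation. Values are quench-corrected and normalized to organ weight; each tissue was analysed individually.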

Liver [2] = test: Drug level in balb/c mouse liver at 15 nmol, ip after 24 hrs by liquid scintillation counting method; format: ADME, organism-based; settings: in vivo
Procedure, shortened: (§2)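 Male balb/c mice given C-14-labelled polyamide (quantitated by scintillation counting before dosing) as a single 15 nmol intraperitoneal dose per animal. Organs collected 24 h later and solubilized at +65 °C for at least 12 h, then decolorized with H2O2. C-14 counted by liquid scintillation, quench-corrected and normalized to organ weight. N = 5, mean with standard deviation.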

Tumour [3] = test: Drug level in tumor of matrigel-positive human A549 cells xenografted NSG mouse at 20 nmol, ip measured 5 weeks past engraftment by liquid scintillation counting method; format: ADME, organism-based, Neoplasm; settings: in vivo, 840 h; procedure, shortened: as §1
Bone marrow = test: Drug level in balb/c mouse bone marrow at 15 nmol, ip after 24 hrs by liquid scintillation counting method; format: ADME, organism-based; settings: in vivo; procedure, shortened: as §2
Tumour [4] = test: Drug level in tumor of matrigel-positive human A549 cells xenografted NSG mouse at 20 nmol, ip measured 3 to 4 weeks past engraftment by liquid scintillation counting method; format: ADME, organism-based, Neoplasm; settings: in vivo; procedure, shortened: as §1
Liver [5] = test: Drug level in liver of matrigel-negative human A549 cells xenografted NSG mouse at 20 nmol, ip measured 5 weeks past engraftment by liquid scintillation counting method; format: ADME, organism-based; settings: in vivo, 840 h, in the assay text read “matrigel-positive” for “matrigel-negative”; procedure, shortened: as §1
Lung [6] = test: Drug level in lung of human A549 cells xenografted NSG mouse at 20 nmol, ip after 24 hrs by liquid scintillation counting method; format: ADME, organism-based; settings: in vivo; procedure, shortened: as §1
Kidney [7] = test: Drug level in kidney of human A549 cells and human LNCAP cells xenografted NSG mouse at 20 nmol, ip after 24 hrs by liquid scintillation counting method; format: ADME, organism-based; settings: in vivo; procedure, shortened: as §1
Liver [8] = test: Drug level in liver of human U251 cells xenografted NSG mouse at 20 nmol, ip after 24 hrs by liquid scintillation counting method; format: ADME, organism-based, U-251; settings: in vivo; procedure, shortened: as §1
Kidney [9] = test: Drug level in kidney of naive NSG mouse at 20 nmol, ip after 24 hrs by liquid scintillation counting method; format: ADME, organism-based; settings: in vivo; procedure, shortened: as §1
Liver [10] = test: Drug level in liver of matrigel-positive human A549 cells xenografted NSG mouse at 20 nmol, ip measured 5 weeks past engraftment by liquid scintillation counting method; format: ADME, organism-based; settings: in vivo, 840 h, in the assay text read “matrigel-negative” for “matrigel-positive”; procedure, shortened: as §1
Pancreas = test: Drug level in balb/c mouse pancreas at 15 nmol, ip after 24 hrs by liquid scintillation counting method; format: ADME, organism-based; settings: in vivo; procedure, shortened: as §2
Spleen = test: Drug level in balb/c mouse spleen at 15 nmol, ip after 24 hrs by liquid scintillation counting method; format: ADME, organism-based; settings: in vivo; procedure, shortened: as §2
Tumour [11] = test: Drug level in tumor of human LNCAP cells xenografted NSG mouse at 20 nmol, ip after 24 hrs by liquid scintillation counting method; format: ADME, organism-based, Neoplasm; settings: in vivo; procedure, shortened: as §1
Lung [12] = test: Drug level in lung of human LNCAP cells xenografted NSG mouse at 20 nmol, ip after 24 hrs by liquid scintillation counting method; format: ADME, organism-based; settings: in vivo; procedure, shortened: as §1
Tumour [13] = test: Drug level in tumor of human U251 cells xenografted NSG mouse at 20 nmol, ip after 24 hrs by liquid scintillation counting method; format: ADME, organism-based, Neoplasm, U-251; settings: in vivo; procedure, shortened: as §1
Kidney [14] = test: Drug level in balb/c mouse kidney at 15 nmol, ip after 24 hrs by liquid scintillation counting method; format: ADME, organism-based; settings: in vivo; procedure, shortened: as §2
Tumour [15] = test: Drug level in tumor of human A549 cells xenografted NSG mouse at 20 nmol, ip after 24 hrs by liquid scintillation counting method; format: ADME, organism-based, Neoplasm; settings: in vivo; procedure, shortened: as §1
Tumour [16] = test: Drug level in tumor of matrigel-negative human A549 cells xenografted NSG mouse at 20 nmol, ip measured 3 to 4 weeks past engraftment by liquid scintillation counting method; format: ADME, organism-based, Neoplasm; settings: in vivo; procedure, shortened: as §1
Lung [17] = test: Drug level in lung of human U251 cells xenografted NSG mouse at 20 nmol, ip after 24 hrs by liquid scintillation counting method; format: ADME, organism-based, U-251; settings: in vivo; procedure, shortened: as §1
Liver [18] = test: Drug level in liver of human LNCAP cells xenografted NSG mouse at 20 nmol, ip after 24 hrs by liquid scintillation counting method; format: ADME, organism-based; settings: in vivo; procedure, shortened: as §1
Liver [19] = test: Drug level in liver of human A549 cells and human LNCAP cells xenografted NSG mouse at 20 nmol, ip after 24 hrs by liquid scintillation counting method; format: ADME, organism-based; settings: in vivo; procedure, shortened: as §1
Kidney [20] = test: Drug level in kidney of human A549 cells xenografted NSG mouse at 20 nmol, ip after 24 hrs by liquid scintillation counting method; format: ADME, organism-based; settings: in vivo; procedure, shortened: as §1
Liver [21] = test: Drug level in liver of human A549 cells xenografted NSG mouse at 20 nmol, ip after 24 hrs by liquid scintillation counting method; format: ADME, organism-based; settings: in vivo; procedure, shortened: as §1
Brain = test: Drug level in balb/c mouse brain at 15 nmol, ip after 24 hrs by liquid scintillation counting method; format: ADME, organism-based; settings: in vivo; procedure, shortened: as §2

- Drug uptake (Tumour [1]): 0.25 mg/kg
- Drug uptake (Liver [2]): 0.49 mg/kg
- Drug uptake (Tumour [3]): 0.59 mg/kg
- Drug uptake (Bone marrow): 0.24 mg/kg
- Drug uptake (Tumour [4]): 0.23 mg/kg
- Drug uptake (Liver [5]): 0.65 mg/kg
- Drug uptake (Lung [6]): 0.15 mg/kg
- Drug uptake (Kidney [7]): 0.27 mg/kg
- Drug uptake (Liver [8]): 0.57 mg/kg
- Drug uptake (Kidney [9]): 0.23 mg/kg
- Drug uptake (Liver [10]): 0.55 mg/kg
- Drug uptake (Pancreas): 0.15 mg/kg
- Drug uptake (Spleen): 0.32 mg/kg
- Drug uptake (Tumour [11]): 1.5 mg/kg
- Drug uptake (Lung [12]): 0.12 mg/kg
- Drug uptake (Tumour [13]): 0.65 mg/kg
- Drug uptake (Kidney [14]): 0.22 mg/kg
- Drug uptake (Tumour [15]): 0.23 mg/kg
- Drug uptake (Tumour [16]): 0.23 mg/kg
- Drug uptake (Lung [17]): 0.12 mg/kg
- Drug uptake (Liver [18]): 1.04 mg/kg
- Drug uptake (Liver [19]): 1.04 mg/kg
- Drug uptake (Kidney [20]): 0.27 mg/kg
- Drug uptake (Liver [21]): 0.57 mg/kg
- Drug uptake (Brain): Not Active
SMILES: CC(=O)N[C@H](CCNC(=O)c1cc(NC(=O)c2cc(NC(=O)c3cc(NC(=O)c4nccn4C)cn3C)cn2C)cn1C)C(=O)Nc1cnc(C(=O)Nc2cc(C(=O)Nc3cc(C(=O)Nc4cc(C(=O)NCCCN(C)CCCN[14C](=O)c5cccc([14C](=O)O)c5)n(C)c4)n(C)c3)n(C)c2)n1C
